Structures are written as SMILES. Where only a bound is given, the exact number is not on record here.

The term ED50 denotes the midpoint of the dose-response relation. A low value points to greater potency. One may read the inhibition in vivo as how much of the control response was suppressed. Low values mean a weak effect, high ones a strong effect. As a reminder, the Inhibition is the relative decrease from the control value, in per cent. High values mean a response far below the control, low ones a response near the control.

What all share (type): functional
In assay [1] the test system is Mus musculus. As to the kind of experiment: Antimaximal electroshock seizure (MES) activity in mice after peroral administration of 100 mg/kg of compound; 4/5. The following applies: route oral.
For assay [2], the system named is Mus musculus. As to the kind of experiment: Antimaximal electroshock seizure activity was determined in mice when administered perorally. As to conditions: po.
In assay [3] the test system is Mus musculus. As to the kind of experiment: Antitremorine activity(TRM) of mice after peroral administration of 100 mg/kg of compound. As to conditions: route oral.
Assay [4] relates to Mus musculus. As to the kind of experiment: Antitremorine activity(TRM) of mice after peroral administration of 10 mg/kg of compound; No inhibition. As to conditions: route oral.
Assay [5] relates to Mus musculus. As to the kind of experiment: Antimaximal electroshock seizure (MES) activity in mice after peroral administration of 10 mg/kg of compound; 0/5. The following applies: route oral. For orientation: In the maximal electroshock model the usual endpoint is tonic extension of the hind limbs.
Assay [6] deals with Mus musculus. As to the kind of experiment: Antiexploratory activity (EXPL) of mice determined by an antimex activity meter,100 mg/kg of dose was administered perorally; No inhibition.
Assay [7] has as its system Mus musculus. As to the kind of experiment: Antireserpine activity (RES) of mice after peroral administration of 100 mg/kg of compound; No inhibition. As to conditions: route oral.
The test system of assay [8] is Mus musculus. As to the kind of experiment: Antipentylene tetrazole activity was determined in mice when administered perorally. The following applies: po. In outline:
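Groups of five male Std-ddY mice received compound orally in 0.5% tragacanth, then pentylenetetrazole 175 mg/kg ip. Blockade of the tonic extensor component scored as anticonvulsant. ED50 was the dose protecting 50% of animals (Litchfield-Wilcoxon).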

Assay [9] deals with Mus musculus. As to the kind of experiment: Antiexploratory activity (EXPL) of mice determined by an antimex activity meter, 50 mg/kg of dose was administered perorally; potent inhibition. As to conditions: route oral.
The test system of assay [10] is Mus musculus. As to the kind of experiment: The homovanillic acid (HVA) levels in mouse brain at 50 mg/kg of dose. In outline: (§1)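 Mice dosed orally in 0.5% aqueous tragacanth; brains of five mice per compound pooled. Homovanillic acid measured in brain extracts and reported as brain level.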
Assay [11] concerns Mus musculus. As to the kind of experiment: Exploratory activity of mice determined by an antimex activity meter, 10 mg/kg of dose was administered perorally. The following applies: route oral.
The test system of assay [12] is Canis familiaris. As to the kind of experiment: Inhibition of apomorphine induced emesis in dogs at 1 mg/kg of dose. As to conditions: Canis lupus familiaris. The procedure, abridged:
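Beagle dogs (10-15 kg), groups of three, given compound po in a gelatin capsule; 2 h later apomorphine hydrochloride 0.3 mg/kg sc. Vomiting counted for 1 h; mean inhibition as percent of control. ED50 is the dose giving 50% inhibition of emesis, by Litchfield-Wilcoxon.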

Assay [13] relates to Mus musculus. As to the kind of experiment: 3,4 -Dihydroxy phenylacetic acid (DOPAC) levels in mouse brain at 10 mg/kg dose. The procedure, abridged: (§2)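 Male Std-ddY mice, 20-25 g, dosed orally with compound in 0.5% aqueous tragacanth. DOPAC was measured fluorometrically after purification by column chromatography on Sephadex G-10 and QAE-Sephadex. Brains from five mice per compound were pooled for each determination.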

The test system of assay [14] is Mus musculus. As to the kind of experiment: Antiexploratory activity (EXPL) of mice determined by an antimex activity meter, 10 mg/kg of dose was administered perorally; No inhibition. As to conditions: route oral.
Assay [15] deals with Mus musculus. As to the kind of experiment: 3,4 -Dihydroxy phenylacetic acid (DOPAC) levels in mouse brain at 50 mg/kg dose. The procedure, abridged:
as §2

Assay [16] relates to Mus musculus. As to the kind of experiment: The homovanillic acid (HVA) levels in mouse brain at 10 mg/kg of dose. The procedure, abridged:
as §1

For assay [17], the system named is Mus musculus. As to the kind of experiment: Exploratory activity of mice determined by an antimex activity meter, 50 mg/kg of dose was administered perorally. As to conditions: Mus musculus, po. The procedure, abridged: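 Male Std-ddY mice (20-25 g), five per dose; compound in 0.5% aqueous tragacanth given orally. Two hours later each mouse placed in an Animex activity meter cage and locomotor activity counted for 3 min. Mean suppression expressed as percent inhibition of control; ED50 by Litchfield-Wilcoxon.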

Assay [18] relates to Mus musculus. As to the kind of experiment: Antireserpine activity (RES) of mice after peroral administration of 50 mg/kg of compound; Slight inhibition (31-50%). As to conditions: route oral.
Assay [19] concerns Mus musculus. As to the kind of experiment: Antiexploratory activity (EXPL) of mice determined by an antimex activity meter, 100 mg/kg of dose was administered perorally. As to conditions: route oral.
In assay [20] the test system is Mus musculus. As to the kind of experiment: Antitremorine activity(TRM) of mice after peroral administration of 100 mg/kg of compound; No inhibition. The following applies: route oral.
Assay [21] has as its system Mus musculus. As to the kind of experiment: Antimaximal electroshock seizure (MES) activity in mice after peroral administration of 100 mg/kg of compound; 0/5. As to conditions: route oral.
Assay [22] has as its system Mus musculus. As to the kind of experiment: Antireserpine activity (RES) of mice after peroral administration of mg/kg of compound; Slight inhibition (31-50%).
Assay [23] relates to Mus musculus. As to the kind of experiment: Antiexploratory activity (EXPL) of mice determined by an antimex activity meter, 50 mg/kg of dose was administered perorally; No inhibition. The following applies: route oral.
The subject of assay [24] is Mus musculus. As to the kind of experiment: Antimaximal electroshock seizure (MES) activity in mice after peroral administration of 100 mg/kg of compound; 3/5. The following applies: route oral.
Assay [25] concerns Mus musculus. As to the kind of experiment: Antiexploratory activity (EXPL) of mice determined by an antimex activity meter, 100 mg/kg of dose was administered perorally; No inhibition. The following applies: route oral.
The subject of assay [26] is Mus musculus. As to the kind of experiment: Antitremorine activity(TRM) of mice after peroral administration of 50 mg/kg of compound; No inhibition. As to conditions: route oral.
Assay [27] relates to Mus musculus. As to the kind of experiment: Antiexploratory activity (EXPL) of mice determined by an antimex activity meter, 50 mg/kg of dose was administered perorally; Moderate inhibition (51-71%). The following applies: route oral.

In the case of `CCN1CCN(C2=Nc3ccc(C)cc3CC=C2c2ccccc2)CC1.Cl.Cl`, the results for the Activity in [1] and in assay [5] were 4 and 0, respectively. The ED50 was 70.2 mg/kg in [2] and 32.3 mg/kg in assay [8]. The inhibition in vivo at 100 mg/kg in [3] is more than 71%; in assay [7] it was less than 30%. The same compound showed an inhibition in vivo at 10 mg/kg in assay [4] of less than 30%. The Inhibition in assay [6] is reported as less than 30%.
As for `CCN1CCN(C2=Nc3ccccc3CC=C2c2ccc(F)cc2)CC1.Cl.Cl`, the values for the inhibition in vivo at 50 mg/kg in assay [9], in assay [17] and in assay [18] were more than 71%, 86.8% and 31%, respectively. Also, the Control in assay [10] came to 461%; in [13] it was 287%; in [15] it was 345%; in assay [16], 432%. In addition, the inhibition in vivo at 10 mg/kg was 10.6% in assay [11] and less than 30% in assay [14]. In assay [12], this compound had an inhibition in vivo at 1 mg/kg of 100%.
For `Cl.Cl.OCCN1CCN(C2=Nc3ccc(F)cc3CC=C2c2ccccc2)CC1`, the figures for the inhibition in vivo at 100 mg/kg in [19], in assay [20] and in assay [7] were more than 71%, less than 30% and less than 30%, respectively. The ED50 in [2] and in assay [8] was more than 500 mg/kg in each case. Also, in assay [21], the Activity stood at 0.
With `Cl.Cl.OCCN1CCN(C2=Nc3ccccc3CC=C2c2cccc(Cl)c2)CC1`, the Inhibition in [22] turned out to be 31%. This compound came in with an Activity in [21] of 0. Further, in assay [23], the inhibition in vivo at 50 mg/kg is less than 30%.
In the case of `CCN1CCN(C2=Nc3ccc(Br)cc3CC=C2c2ccccc2)CC1.Cl.Cl`, in assay [24], the Activity is recorded as 3. The ED50 in [2] came to 30.7 mg/kg; in assay [8] it was 17.2 mg/kg. For the same compound, the inhibition in vivo at 100 mg/kg in assay [20], in [7] and in assay [25] was less than 30% each time.
As for `O=C(c1ccc(F)cc1)C1CCN(C2=Nc3ccccc3CC=C2c2ccc(Cl)cc2)CC1`, the inhibition in vivo at 50 mg/kg in assay [26] and in [23] was less than 30% in each case. In addition, in [7], the inhibition in vivo at 100 mg/kg was less than 30%. The Activity in [21] came to 0.
In the case of `Cl.Cl.OCCN1CCN(C2=Nc3ccccc3CC=C2c2ccc(F)cc2)CC1`, the figures for the inhibition in vivo at 50 mg/kg in assay [27] and in [17] were 51% and 68.4%, respectively. In addition, the Control is listed as 349% in [10], 262% in assay [13], 369% in assay [15] and 243% in assay [16]. Moreover, the inhibition in vivo at 10 mg/kg was 19.6% in assay [11] and less than 30% in assay [14]. Further, the inhibition in vivo at 1 mg/kg in assay [12] is 100%.
With `Cl.OC1CCN(C2=Nc3ccccc3CC=C2c2ccc(F)cc2)CC1`, the inhibition in vivo at 50 mg/kg in [26] and in assay [23] was less than 30% each time. In addition, in assay [7], the inhibition in vivo at 100 mg/kg was less than 30%. The compound also returned an Activity in assay [21] of 0.

For the origin of these results see ChEMBL document CHEMBL1124216, “A novel class of potential central nervous system agents. 3-Phenyl-2-(1-piperazinyl)-5H-1-benzazepines” (1988).
